Calls of active or inactive are those of the source. No cut-off for these calls is given here.
Key:
HCT-15 = assay: Cytotoxicity against human HCT-15 cells assessed as cell growth inhibition; format: functional, cell-based
Procedure, shortened: (§1)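 Compounds were dissolved in sterile DMSO as 10 mg ml−1 stocks and tested for in vitro growth inhibition of human cancer cell lines. Doxorubicin was the standard drug and DMSO (0.01%) the vehicle control. IC50 values are reported as means.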

CAL-27 [1] = assay: Cytotoxicity against human CAL-27 cells assessed as cell growth inhibition; format: functional, cell-based; procedure, shortened: as §1
SCC-9 [2] = assay: Cytotoxicity against human SCC-9 cells assessed as cell growth inhibition; format: functional, cell-based; procedure, shortened: as §1
A549 = assay: Cytotoxicity against human A549 cells assessed as cell growth inhibition; format: functional, cell-based
Procedure, shortened: (§2)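 Compounds were dissolved in sterile DMSO as 10 mg ml−1 stocks and tested in vitro for cytotoxicity in a cell-line panel, with DMSO (0.01%) as vehicle control and doxorubicin as standard. Mean IC50 values were reported, and the normal lung epithelial cells were tested up to 100 μM.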

[3] = Cytotoxicity against human BEAS-2B cells assessed as cell growth inhibition; format: toxicity, cell-based; procedure, shortened: as §2
CAL-27 [4] = assay: Cell cycle arrest in human CAL-27 cells assessed as accumulation at G0/G1 phase at 0.5 uM incubated for 24 hrs by flow cytometry (reference value: 77.6 %); format: functional
CAL-27 [5] = assay: Cell cycle arrest in human CAL-27 cells assessed as accumulation at S phase at 0.5 uM incubated for 24 hrs by flow cytometry (reference value: 3.6 %); format: functional
CAL-27 [6] = assay: Cell cycle arrest in human CAL-27 cells assessed as accumulation at G2/M phase at 0.5 uM incubated for 24 hrs by flow cytometry (reference value: 11.9 %); format: functional
SCC-9 [7] = assay: Cell cycle arrest in human SCC-9 cells assessed as accumulation at G0/G1 phase at 0.5 uM incubated for 24 hrs by flow cytometry (reference value: 70.8 %); format: functional
SCC-9 [8] = assay: Cell cycle arrest in human SCC-9 cells assessed as accumulation at S phase at 0.5 uM incubated for 24 hrs by flow cytometry (reference value: 14.4 %); format: functional
SCC-9 [9] = assay: Cell cycle arrest in human SCC-9 cells assessed as accumulation at G2/M phase at 0.5 uM incubated for 24 hrs by flow cytometry (reference value: 14.2 %); format: functional
CAL-27 [10] = assay: Induction of apoptosis in human CAL-27 cells assessed as live cells at 0.5 uM incubated for 24 hrs by Annexin V-FITC/PI staining based flow cytometric analysis (reference value: 99.8 %); format: functional
Procedure, shortened: (§3)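 CAL27 cells were treated with vehicle, doxorubicin or test compounds at 10–63 μM, and apoptosis was assessed by annexin V–FITC/PI staining with flow cytometry. Cells were scored as live, early apoptotic, late apoptotic or necrotic. The vehicle was DMSO (0.01%).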

CAL-27 [11] = assay: Induction of apoptosis in human CAL-27 cells assessed as early apoptotic cells at 0.5 uM incubated for 24 hrs by Annexin V-FITC/PI staining based flow cytometric analysis (reference value: 0.1 %); format: functional; procedure, shortened: as §3
CAL-27 [12] = assay: Induction of apoptosis in human CAL-27 cells assessed as late apoptotic cells at 0.5 uM incubated for 24 hrs by Annexin V-FITC/PI staining based flow cytometric analysis (reference value: 0.1 %); format: functional; procedure, shortened: as §3
CAL-27 [13] = assay: Induction of apoptosis in human CAL-27 cells assessed as necrotic cells at 0.5 uM incubated for 24 hrs by Annexin V-FITC/PI staining based flow cytometric analysis (reference value: 0.0 %); format: functional; procedure, shortened: as §3
SCC-9 [14] = assay: Induction of apoptosis in human SCC-9 cells assessed as live cells at 0.5 uM incubated for 24 hrs by Annexin V-FITC/PI staining based flow cytometric analysis (reference value: 95.7 %); format: functional
SCC-9 [15] = assay: Induction of apoptosis in human SCC-9 cells assessed as early apoptotic cells at 0.5 uM incubated for 24 hrs by Annexin V-FITC/PI staining based flow cytometric analysis (reference value: 2.8 %); format: functional
SCC-9 [16] = assay: Induction of apoptosis in human SCC-9 cells assessed as late apoptotic cells at 0.5 uM incubated for 24 hrs by Annexin V-FITC/PI staining based flow cytometric analysis (reference value: 1.4 %); format: functional
SCC-9 [17] = assay: Induction of apoptosis in human SCC-9 cells assessed as necrotic cells at 0.5 uM incubated for 24 hrs by Annexin V-FITC/PI staining based flow cytometric analysis (reference value: 0.1 %); format: functional
MCF7 = assay: Cytotoxicity against human MCF7 cells assessed as cell growth inhibition; format: functional, cell-based; procedure, shortened: as §1
CAL-27 [18] = assay: Cell cycle arrest in human CAL-27 cells assessed as accumulation at G0/G1 phase at 21 uM incubated for 24 hrs by flow cytometry (reference value: 77.6 %); format: functional
CAL-27 [19] = assay: Cell cycle arrest in human CAL-27 cells assessed as accumulation at G0/G1 phase at 42 uM incubated for 24 hrs by flow cytometry (reference value: 77.6 %); format: functional
CAL-27 [20] = assay: Cell cycle arrest in human CAL-27 cells assessed as accumulation at S phase at 21 uM incubated for 24 hrs by flow cytometry (reference value: 3.6 %); format: functional
CAL-27 [21] = assay: Cell cycle arrest in human CAL-27 cells assessed as accumulation at S phase at 42 uM incubated for 24 hrs by flow cytometry (reference value: 3.6 %); format: functional
CAL-27 [22] = assay: Cell cycle arrest in human CAL-27 cells assessed as accumulation at G2/M phase at 21 uM incubated for 24 hrs by flow cytometry (reference value: 11.9 %); format: functional
CAL-27 [23] = assay: Cell cycle arrest in human CAL-27 cells assessed as accumulation at G2/M phase at 42 uM incubated for 24 hrs by flow cytometry (reference value: 11.9 %); format: functional
CAL-27 [24] = assay: Induction of apoptosis in human CAL-27 cells assessed as live cells at 21 uM incubated for 24 hrs by Annexin V-FITC/PI staining based flow cytometric analysis (reference value: 99.8 %); format: functional; procedure, shortened: as §3
CAL-27 [25] = assay: Induction of apoptosis in human CAL-27 cells assessed as early apoptotic cells at 21 uM incubated for 24 hrs by Annexin V-FITC/PI staining based flow cytometric analysis (reference value: 0.1 %); format: functional; procedure, shortened: as §3
CAL-27 [26] = assay: Induction of apoptosis in human CAL-27 cells assessed as late apoptotic cells at 21 uM incubated for 24 hrs by Annexin V-FITC/PI staining based flow cytometric analysis (reference value: 0.1 %); format: functional; procedure, shortened: as §3
CAL-27 [27] = assay: Induction of apoptosis in human CAL-27 cells assessed as necrotic cells at 21 uM incubated for 24 hrs by Annexin V-FITC/PI staining based flow cytometric analysis (reference value: 0.0 %); format: functional
CAL-27 [28] = assay: Induction of apoptosis in human CAL-27 cells assessed as live cells at 42 uM incubated for 24 hrs by Annexin V-FITC/PI staining based flow cytometric analysis (reference value: 99.8 %); format: functional; procedure, shortened: as §3
CAL-27 [29] = assay: Induction of apoptosis in human CAL-27 cells assessed as early apoptotic cells at 42 uM incubated for 24 hrs by Annexin V-FITC/PI staining based flow cytometric analysis (reference value: 0.1 %); format: functional; procedure, shortened: as §3
CAL-27 [30] = assay: Induction of apoptosis in human CAL-27 cells assessed as late apoptotic cells at 42 uM incubated for 24 hrs by Annexin V-FITC/PI staining based flow cytometric analysis (reference value: 0.1 %); format: functional; conditions: in the assay text read “early apoptotic cells” for “late apoptotic cells”; procedure, shortened: as §3
CAL-27 [31] = assay: Induction of apoptosis in human CAL-27 cells assessed as necrotic cells at 42 uM incubated for 24 hrs by Annexin V-FITC/PI staining based flow cytometric analysis (reference value: 0.0 %); format: functional
CAL-27 [32] = assay: Induction of apoptosis in human CAL-27 cells assessed as downregulation of vimentin gene expression at 21 uM by qRT-PCR analysis; format: functional, cell-based
Procedure, shortened: (§4)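 CAL27 cells were treated with test compounds at several concentrations. Relative expression of vimentin, E-cad, Nanog, Oct-4, Bax and BcL-2 was measured by qRT-PCR against vehicle-treated control cells.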

CAL-27 [33] = assay: Induction of apoptosis in human CAL-27 cells assessed as downregulation of vimentin gene expression at 42 uM by qRT-PCR analysis; format: functional, cell-based; procedure, shortened: as §4
CAL-27 [34] = assay: Induction of apoptosis in human CAL-27 cells assessed as downregulation of Oct-4 gene expression at 21 uM by qRT-PCR analysis; format: functional, cell-based; procedure, shortened: as §4
CAL-27 [35] = assay: Induction of apoptosis in human CAL-27 cells assessed as downregulation of Oct-4 gene expression at 42 uM by qRT-PCR analysis; format: functional, cell-based; procedure, shortened: as §4
CAL-27 [36] = assay: Induction of apoptosis in human CAL-27 cells assessed as downregulation of Nanog gene expression at 21 uM by qRT-PCR analysis; format: functional, cell-based; procedure, shortened: as §4
CAL-27 [37] = assay: Induction of apoptosis in human CAL-27 cells assessed as downregulation of Nanog gene expression at 42 uM by qRT-PCR analysis; format: functional, cell-based; procedure, shortened: as §4
CAL-27 [38] = assay: Induction of apoptosis in human CAL-27 cells assessed as downregulation of BcL-2 gene expression at 21 uM by qRT-PCR analysis; format: functional, cell-based; procedure, shortened: as §4
CAL-27 [39] = assay: Induction of apoptosis in human CAL-27 cells assessed as downregulation of BcL-2 gene expression at 42 uM by qRT-PCR analysis; format: functional, cell-based; procedure, shortened: as §4
CAL-27 [40] = assay: Induction of apoptosis in human CAL-27 cells assessed as upregulation of Bax gene expression at 21 uM by qRT-PCR analysis; format: functional, cell-based
Procedure, shortened: (§5)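 CAL27 cells were treated with test agents at different concentrations. Relative mRNA levels of vimentin, E-cad, Nanog, Oct-4, Bax and Bcl-2 were then quantified by qRT-PCR as apoptosis, EMT and stemness markers.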

CAL-27 [41] = assay: Induction of apoptosis in human CAL-27 cells assessed as upregulation of Bax gene expression at 42 uM by qRT-PCR analysis; format: functional, cell-based; procedure, shortened: as §5
CAL-27 [42] = assay: Induction of apoptosis in human CAL-27 cells assessed as upregulation of E-cad gene expression at 21 uM by qRT-PCR analysis; format: functional, cell-based; procedure, shortened: as §5
CAL-27 [43] = assay: Induction of apoptosis in human CAL-27 cells assessed as upregulation of E-cad gene expression at 42 uM by qRT-PCR analysis; format: functional, cell-based; procedure, shortened: as §5

SMILES: COc1cccc2c1C(=O)c1c(O)c3c(c(O)c1C2=O)C[C@@](O)(C(=O)CO)C[C@@H]3O[C@H]1C[C@H](N)[C@H](O)[C@H](C)O1 [DOXORUBICIN]
- IC50 (HCT-15): 800 nM
- IC50 (CAL-27 [1]): 400 nM
- IC50 (SCC-9 [2]): 390 nM
- IC50 (A549): 800 nM
- IC50 [3]: 800 nM
- Activity (CAL-27 [4]): 59.7%
- Activity (CAL-27 [5]): 4.2%
- Activity (CAL-27 [6]): 34.3%
- Activity (SCC-9 [7]): 29%
- Activity (SCC-9 [8]): 16.31%
- Activity (SCC-9 [9]): 55.6%
- Activity (CAL-27 [10]): 16%
- Activity (CAL-27 [11]): 0.7%
- Activity (CAL-27 [12]): 58.9%
- Activity (CAL-27 [13]): 24.4%
- Activity (SCC-9 [14]): 7.1%
- Activity (SCC-9 [15]): 0.3%
- Activity (SCC-9 [16]): 41%
- Activity (SCC-9 [17]): 51.5%

SMILES: COc1c(O)c(CN2CCN(S(=O)(=O)c3ccc(I)cc3)CC2)c2c(c1O)C1O[C@H](CO)[C@@H](O)[C@H](O)C1OC2=O (stereo partly specified)
- IC50 (HCT-15): > 100000 nM
- IC50 (CAL-27 [1]): 41600 nM
- IC50 (SCC-9 [2]): > 100000 nM
- IC50 (A549): > 100000 nM
- IC50 (MCF7): > 100000 nM
- IC50 [3]: > 100000 nM
- Activity (CAL-27 [18]): 83.3%
- Activity (CAL-27 [19]): 83.7%
- Activity (CAL-27 [20]): 3.5%
- Activity (CAL-27 [21]): 1.9%
- Activity (CAL-27 [22]): 12.6%
- Activity (CAL-27 [23]): 11.5%
- Activity (CAL-27 [24]): 97.1%
- Activity (CAL-27 [25]): 1.1%
- Activity (CAL-27 [26]): 0.7%
- Activity (CAL-27 [27]): 1.1%
- Activity (CAL-27 [28]): 94.6%
- Activity (CAL-27 [29]): 1.7%
- Activity (CAL-27 [30]): 1.7%
- Activity (CAL-27 [31]): 2%
- Activity (CAL-27 [32]): Active
- Activity (CAL-27 [33]): Active
- Activity (CAL-27 [34]): Active
- Activity (CAL-27 [35]): Active
- Activity (CAL-27 [36]): Active
- Activity (CAL-27 [37]): Active
- Activity (CAL-27 [38]): Active
- Activity (CAL-27 [39]): Active
- Activity (CAL-27 [40]): Active
- Activity (CAL-27 [41]): Active
- Activity (CAL-27 [42]): Active
- Activity (CAL-27 [43]): Active
